Source: PMC3611965 (Nuclear medicine and biology, 2012)
Where two headings read alike, the source gives them in different places.

Legend:
MDR1 = MDR1 (Homo sapiens, UniProt P08183); test: MDR1 efflux ratio; type: in vitro ADME; settings: MDCK-MDR1
FAAH [1] = biological target: T1, FAAH (Mus musculus, UniProt O08914); test: in vitro competitive ABPP; type: biochemical
T1 sequence (O08914 1-579): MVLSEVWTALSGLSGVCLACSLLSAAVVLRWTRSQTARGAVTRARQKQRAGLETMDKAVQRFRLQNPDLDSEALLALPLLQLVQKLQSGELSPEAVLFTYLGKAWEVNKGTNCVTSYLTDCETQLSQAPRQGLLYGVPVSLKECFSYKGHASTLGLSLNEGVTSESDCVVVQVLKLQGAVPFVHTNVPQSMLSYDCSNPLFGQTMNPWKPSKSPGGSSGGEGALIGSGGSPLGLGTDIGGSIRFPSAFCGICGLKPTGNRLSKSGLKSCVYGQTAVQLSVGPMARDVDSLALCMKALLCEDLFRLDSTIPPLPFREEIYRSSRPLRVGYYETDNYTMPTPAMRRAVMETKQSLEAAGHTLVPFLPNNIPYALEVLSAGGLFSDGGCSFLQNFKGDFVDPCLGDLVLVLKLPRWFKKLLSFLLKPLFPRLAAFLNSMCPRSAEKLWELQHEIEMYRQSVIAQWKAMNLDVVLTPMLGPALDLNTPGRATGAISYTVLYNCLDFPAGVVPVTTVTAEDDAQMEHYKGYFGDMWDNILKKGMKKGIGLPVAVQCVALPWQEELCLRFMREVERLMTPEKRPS
Method in brief: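 Wild-type C57Bl/6J mouse brain membrane fractions (1 mg/mL total protein) were preincubated with varying test compound concentrations for 30 min at 37 °C. FP-Rh was then added (50 μM stock in DMSO) for another 30 min at 37 °C. Samples were quenched in SDS loading buffer and run on SDS-PAGE with in-gel fluorescence scanning. IC50 was calculated from band fluorescence.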

FAAH [2] = biological target: T1, FAAH; test: in vivo competitive ABPP of brains of treated mice; settings: C57Bl/6 mice, 10 mg/kg i.p. or p.o., 1 h, gel-based ABPP
Method in brief: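 Wild-type C57Bl/6J mice got test compound or vehicle (18:1:1 PBS:Emulphor:ethanol) and were killed after 1 h. Half-brains were frozen in liquid N2, washed in cold PBS, dounce-homogenized and sonicated, then spun at 1000×g (10 min, 4 °C) and 145,000×g (45 min, 4 °C) into soluble and membrane fractions. These were diluted to 1 mg/mL and labelled with FP-Rh (30 min, 37 °C) for SDS-PAGE fluorescence profiling.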

[3] = MDCK passive permeability; type: in vitro ADME; settings: dog
FAAH [4] = settings: rats; ref [25]; cited from earlier work
FAAH [5] = settings: rhesus monkeys; ref [23]; cited from earlier work
FAAH [6] = settings: human studies; ref [23]; cited from earlier work

Sequence of MDR1 (P08183 whole entry, species assumed): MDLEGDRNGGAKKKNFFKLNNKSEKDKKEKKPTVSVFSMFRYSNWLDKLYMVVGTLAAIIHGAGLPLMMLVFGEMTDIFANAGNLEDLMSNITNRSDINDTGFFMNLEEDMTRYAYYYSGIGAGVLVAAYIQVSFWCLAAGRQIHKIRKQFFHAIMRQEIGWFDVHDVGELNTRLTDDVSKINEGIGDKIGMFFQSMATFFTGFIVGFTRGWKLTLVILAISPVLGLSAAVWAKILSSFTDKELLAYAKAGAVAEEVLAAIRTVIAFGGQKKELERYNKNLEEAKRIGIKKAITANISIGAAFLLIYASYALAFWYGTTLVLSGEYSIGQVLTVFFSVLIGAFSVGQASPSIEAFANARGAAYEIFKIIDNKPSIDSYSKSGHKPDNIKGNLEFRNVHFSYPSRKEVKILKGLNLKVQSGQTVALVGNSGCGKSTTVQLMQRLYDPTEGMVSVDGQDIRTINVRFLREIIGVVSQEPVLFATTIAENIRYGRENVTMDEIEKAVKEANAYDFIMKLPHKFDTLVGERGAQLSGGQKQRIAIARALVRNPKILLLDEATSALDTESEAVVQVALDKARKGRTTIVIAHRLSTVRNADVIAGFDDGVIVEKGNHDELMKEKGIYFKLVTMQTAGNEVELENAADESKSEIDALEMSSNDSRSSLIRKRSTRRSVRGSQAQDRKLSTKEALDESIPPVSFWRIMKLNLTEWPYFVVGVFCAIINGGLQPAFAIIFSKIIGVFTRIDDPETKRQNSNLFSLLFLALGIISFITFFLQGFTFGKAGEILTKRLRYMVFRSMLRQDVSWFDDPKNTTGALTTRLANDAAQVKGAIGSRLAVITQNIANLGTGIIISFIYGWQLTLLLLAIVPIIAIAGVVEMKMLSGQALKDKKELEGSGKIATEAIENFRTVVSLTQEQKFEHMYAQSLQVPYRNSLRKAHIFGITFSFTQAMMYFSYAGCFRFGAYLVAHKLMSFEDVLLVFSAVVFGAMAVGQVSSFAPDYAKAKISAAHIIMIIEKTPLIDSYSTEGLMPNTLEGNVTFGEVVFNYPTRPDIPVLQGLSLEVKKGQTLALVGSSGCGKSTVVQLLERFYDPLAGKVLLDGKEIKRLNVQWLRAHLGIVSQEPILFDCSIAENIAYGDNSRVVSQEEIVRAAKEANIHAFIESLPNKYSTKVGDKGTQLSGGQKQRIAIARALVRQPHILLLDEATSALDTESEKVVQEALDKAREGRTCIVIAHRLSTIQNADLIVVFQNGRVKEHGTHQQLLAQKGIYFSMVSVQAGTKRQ

Compound: O=C(Nc1cccnn1)N1CCC(=Cc2cccc(Oc3ccc(OCCF)cn3)c2)CC1 [PF-9811, 4-(3-((5-(2-fluoroethoxy)pyridin-2-yl)oxy)benzylidene)-N-(pyridazin-3-yl)piperidine-1-carboxamide]
- efflux ratio (MDR1): 2.52
- IC50 (FAAH [1]): 16 nM
- fold less potent than parent 4 (FAAH [1]; FAAH, competitive ABPP, mouse brain proteome): 5 fold
- FAAH inhibition in brain in vivo (FAAH [2]): completely inhibited
- off-targets among brain serine hydrolases in vivo (FAAH [2]): no detectable off-targets
- Papp A→B [3]: 18.2 ×10⁻⁶ cm/s

Compound: O=[11C](NC1CCCCC1)Oc1ccc(O)c(-c2ccccc2)c1 [[^11 C]-CURB]
- brain uptake (FAAH [4]): good brain uptake

Compound: CN(C)C(=O)[C@H]1C[C@@H]1c1ccc(-c2ncn([11CH3])c2Sc2ccc(Cl)cn2)cc1 [[^11 C]MK-3168]
- brain uptake (PET) (FAAH [5]): Heterogeneous, specific brain uptake
- brain uptake (PET) (FAAH [6]): high brain uptake
